HDAC3 inh: HDAC3 deacetylase inhibitors, primary screen, biochemical, fluorescence, cell-free homogeneous. Histone deacetylase 3 (Homo sapiens), O15379. recombinant HDAC3, fluorogenic peptide/trypsin coupled. inhibition, % at 8.3 µM. hit rate 0.15% among 320,000; in the data active means inhibition above about 26%, passing the limit was not always enough
UCH37 inh: inhibitors of human UCH37 deubiquitinase, primary screen, biochemical, Ub-AMC cleavage, fluorescence; Ubiquitin carboxyl-terminal hydrolase isozyme L5 (Homo sapiens), Q9Y5K5; inhibition, % (concentration not given with the values); purified proteasome/UCH37; AID 588478, 2011; hit rate 0.33% among 330,000;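 active means mean inhibition over replicate wells above about 20%, limit read from the data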;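 further: 0% = compound-free wells with enzyme and 100% = wells lacking proteasome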
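Schedule: 30 min plus 25 min, room temperature / Material: human UCH37 within purified proteasomes / Technique: AMC fluorescence intensity at 355/460 nm / Buffer or medium: pH 7.4 Tris-HCl (50 mM) with ovalbumin, ATP-MgCl2, DTT / Controls: wells without proteasome as full block, compound-free enzyme plus substrate as uninhibited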
FAS-TE inh: FAS thioesterase domain inhibitors, primary screen, biochemical, fluorescence intensity, uHTS; recombinant FAS-TE, OMFH fluorogenic substrate, fluorescence endpoint; inhibition, % at 15 µM; hit rate 0.67% among 360,000;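 active means compounds whose normalised, plate-corrected inhibition of enzyme fluorescence in the single-dose primary screen is 50% or more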;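 further: 0% = DMSO with enzyme and 100% = substrate without enzyme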
Rtt109 Vps75: inhibitors of C. albicans Rtt109/Vps75 HAT, primary screen, biochemical, ThioGlo CoA-SH fluorescence, plate reader. Histone acetyltransferase RTT109 (Candida albicans (strain SC5314 / ATCC MYA-2876)), …. purified Rtt109/Vps75, 4 h. inhibition, % at 34.9 µM. hit rate 0.16% among 330,000. AID 540336, 2011;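 active means inhibition of at least 50% in every replicate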
M18AAP inhibitor: PfM18AAP inhibitors, malaria aminopeptidase, primary screen, biochemical, QFRET, recombinant enzyme. inhibition, % at 7.35 µM. hit rate 1.2% among 290,000. M18 aspartyl aminopeptidase (Plasmodium falciparum 3D7). H-Glu-NHMec fluorogenic cleavage;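 active means inhibition above the campaign mean inhibition over all tested compounds plus 3 SD, cut at about 28% in these data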;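 further: 0% = plate median of test compound wells and 100% = 2 mM ZnCl2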
ALR inh: inhibitors of human ALR sulfhydryl oxidase, primary screen, biochemical, H2O2 detection, HRP-luminol luminescence, single point; FAD-linked sulfhydryl oxidase ALR (Homo sapiens), P55789; purified ALR, DTT oxidation; inhibition, % (concentration not given with the values); hit rate 3.8% among 290,000;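 active means mean replicate inhibition above about 79%, with every replicate also reaching it, limit read from the data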
* hit, by the source's call. Sampled rows, rich in hits. Any-hit rate of the full collection: about 4.6%.

C/C(=N/Nc1ccccc1C(=O)O)c1cccs1 was read as HDAC3 inh 6.7, FAS-TE inh -4.9, Rtt109 Vps75 13.6, M18AAP inhibitor 7.6 and ALR inh 94.5*.
O=C(O)Cc1ccc(C(=O)CSc2ccccc2)s1 was read as HDAC3 inh 1.3, UCH37 inh 6.0, FAS-TE inh -2.9, Rtt109 Vps75 -6.9, M18AAP inhibitor -8.5 and ALR inh 98.2*.
Cc1ccc(-c2[nH]c3ccccc3c2C(C[N+](=O)[O-])c2ccco2)cc1 (centres undefined) was read as HDAC3 inh 14.8, UCH37 inh -4.9, FAS-TE inh 26.0, Rtt109 Vps75 9.5, M18AAP inhibitor 23.7 and ALR inh 93.5*.
For CC(C)n1c(NCc2cccs2)nc2ccccc21 the results were HDAC3 inh -5.5, UCH37 inh 6.7, FAS-TE inh -1.3, Rtt109 Vps75 -5.8, M18AAP inhibitor 0.4 and ALR inh 97.6*.
Cc1ccc(CCNC(=O)CS(=O)Cc2nc(-c3cccc(C)c3)oc2C)cc1 (centres undefined) was read as HDAC3 inh -2.2, UCH37 inh 1.1, FAS-TE inh 2.0, Rtt109 Vps75 -9.6, M18AAP inhibitor 11.3 and ALR inh 99.4*.
C[n+]1ccc(C(=O)NN=Cc2ccco2)cc1 was read as UCH37 inh 13.1.
O=C(NN=C/C=C/c1ccco1)c1cncc(Br)c1 was read as UCH37 inh 15.1.
`O=C(NN=Cc1cc2c(cc1Cl)OCO2)c1ccc2c(c1)OCCO2` gave UCH37 inh 5.0.
Screening COc1ccc2c(c1)[C@H]1[C@H](CO2)[C@H](c2ccccc2)[C@]2(C)C(=O)Nc3cc(Cl)ccc3C(=O)N12 returned HDAC3 inh 2.8, UCH37 inh 4.7, FAS-TE inh 89.4* and Rtt109 Vps75 5.8.
Screening Cc1nc(-c2cccc(S(=O)(=O)N3CCC(C)CC3)c2)cs1 returned HDAC3 inh 1.9, UCH37 inh 1.6, FAS-TE inh 9.1, Rtt109 Vps75 6.1, M18AAP inhibitor -13.5 and ALR inh -24.1.
O=C(COc1ccccc1)NNc1nc2ccccc2s1 was read as HDAC3 inh 0.3, UCH37 inh 0.2, FAS-TE inh -1.8, Rtt109 Vps75 -3.2, M18AAP inhibitor 15.0 and ALR inh 99.2*.
Screening O=C(Nc1cc(Cl)c(O)c(Cl)c1)C1CCCO1 (centres undefined) returned HDAC3 inh 6.3, UCH37 inh 0.9, FAS-TE inh -11.5, M18AAP inhibitor -2.0 and ALR inh 98.4*.
Screening CCOc1cccc(=O)c2c(C)n(-c3ccc(C(=O)O)cc3)c(C)c12 returned HDAC3 inh 3.9, UCH37 inh 6.9, FAS-TE inh -4.2, Rtt109 Vps75 4.7, M18AAP inhibitor 15.7 and ALR inh 96.2*.
For CC1=CC(=NNC(=O)c2cccs2)CC(C)(C)C1 the results were UCH37 inh -0.8.
`O=C(Cc1ccccc1)NNc1c2ccccc2nc2ccccc12` gave HDAC3 inh 2.8, UCH37 inh 6.8, FAS-TE inh 0.2, Rtt109 Vps75 -1.9, M18AAP inhibitor 3.5 and ALR inh 98.5*.
Cc1oc(-c2cccs2)nc1CS(=O)CC(=O)NCCCOC(C)C (centres undefined) was read as HDAC3 inh -4.8, UCH37 inh 1.5, FAS-TE inh -9.7, Rtt109 Vps75 6.5, M18AAP inhibitor -4.3 and ALR inh 98.6*.
Screening O=C(CSc1ncn[nH]1)NCc1ccccc1Cl returned HDAC3 inh -0.1, UCH37 inh 0.8, FAS-TE inh -6.9, Rtt109 Vps75 8.0, M18AAP inhibitor 29.1* and ALR inh -3.3.
For COc1ccc(NC2CCCN(C(=O)c3cccc(N(C)C)c3)C2)cc1 (centres undefined) the results were UCH37 inh 0.8, FAS-TE inh -6.1, Rtt109 Vps75 3.2 and M18AAP inhibitor 0.3.
Screening COc1ccc(C=NNc2ccccc2C(=O)O)cc1 returned UCH37 inh 13.6.
For O=c1c2ccccc2nc(NN=Cc2c(O)ccc3ccccc23)n1O the results were UCH37 inh -3.9.
`COc1ccccc1C(=O)Nc1ccc(NC(=O)C2CCCCC2)nc1` gave HDAC3 inh -3.1, UCH37 inh 1.1, FAS-TE inh -1.5, Rtt109 Vps75 -2.4 and M18AAP inhibitor 13.7.
`Cc1ccc(NC(=O)CSc2nc(N)cc(=O)[nH]2)cc1S(=O)(=O)N1CCCCCC1` gave HDAC3 inh -0.6, UCH37 inh 2.7, FAS-TE inh -5.2, Rtt109 Vps75 -2.7 and ALR inh 98.5*.
For Cc1ccc(Oc2ccc(S(=O)(=O)Nc3ccc(C(=O)O)cc3)cc2)cc1 the results were HDAC3 inh 3.7, UCH37 inh 2.9, FAS-TE inh -6.0, Rtt109 Vps75 -4.9 and ALR inh 97.8*.
`CCOC(=O)c1ccc(N=C2NC(=O)CS2)cc1` gave HDAC3 inh -7.3, UCH37 inh 3.7, FAS-TE inh -9.6, Rtt109 Vps75 7.2, M18AAP inhibitor 12.9 and ALR inh 98.2*.
S=C(c1ccc(-c2ccc(Cl)cc2Cl)o1)N1CCCCC1 was read as HDAC3 inh -2.1, UCH37 inh 4.8, FAS-TE inh 22.1, M18AAP inhibitor -1.7 and ALR inh 7.5.
For NCC(=NO)c1ccc(Cl)cc1Cl the results were UCH37 inh 1.5.
For O=C(Cc1cccc2ccccc12)NN=Cc1ccc(O)c([N+](=O)[O-])c1 the results were UCH37 inh 4.1.
Screening CCNC(=S)NN=Cc1ccc(OCC(=O)Nc2ccc(OC)cc2)c(OC)c1 returned UCH37 inh -13.9.
`COc1ccc(/C=N/NC(=O)c2nn(C)cc2Br)cc1CSCc1ccco1` gave HDAC3 inh -5.4, FAS-TE inh 10.6, Rtt109 Vps75 18.2, M18AAP inhibitor -7.4 and ALR inh 98.4*.
Screening Cc1ccc2cc(CCl)c(Cl)nc2c1 returned HDAC3 inh -2.2, UCH37 inh 5.9, FAS-TE inh 4.5, Rtt109 Vps75 10.2, M18AAP inhibitor -5.8 and ALR inh 98.2*.
For Nc1ccc(OCCCc2c(N)nc(N)nc2N)cc1 the results were HDAC3 inh 7.7, FAS-TE inh -3.4, Rtt109 Vps75 0.6, M18AAP inhibitor 2.0 and ALR inh 99.1*.
CSc1ccc(C=NNc2ccc(S(=O)(=O)Nc3ccccc3C(=O)O)cc2[N+](=O)[O-])cc1 was read as HDAC3 inh inconclusive, UCH37 inh 22.4*, FAS-TE inh 40.2, Rtt109 Vps75 3.4 and ALR inh 6.7.

From PubChem
